# Measurements from publication PMC2741010 (Biochemistry, 2009).
# Residue numbers refer to the chain shown, from its start. Values joined by “and” are separate entries in the source; they are usually repeats but may differ in a detail not shown here. Equal values may be shown once.
# Tests used:
# Assay in all cases: 3′-CMP titration followed by 1H-15N HSQC, NMR line shape analysis
# RNase A (H48A) = biological target: T1, RNase A (H48A) (Bos taurus, UniProt P61823, H74A); type: binding
# T1 sequence (P61823 27-150 H74A): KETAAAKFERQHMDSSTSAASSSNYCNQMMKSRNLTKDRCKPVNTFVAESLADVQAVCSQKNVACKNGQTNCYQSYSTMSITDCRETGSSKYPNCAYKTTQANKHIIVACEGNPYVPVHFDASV
# WT RNase A = biological target: T2, WT RNase A (Bos taurus, UniProt P61823); type: binding, bovine; conditions: for koff: global two-state fit of residues, 298 K, pH 6.4
# T2 sequence (P61823 27-150): T1 sequence (P61823 27-150 H74A) with A48H
# In short: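 Each point recorded as a 1H-15N sensitivity-enhanced HSQC at 11.7 T, with spectral widths of 1600 Hz (t1) and 7000 Hz (t2). Kd and koff were taken from NMR line-shape fits of backbone amide shift changes.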
# [1] = biological target: T3, RNase AECP (RNase A with loop 1 from ECP) (Bos taurus, UniProt P61823, DEL40-47/INS50PP/S49L/Y51R); type: binding
# T3 sequence (P61823 with tags, fused parts or gaps DEL40-47/S49L/INS50PP/Y51R): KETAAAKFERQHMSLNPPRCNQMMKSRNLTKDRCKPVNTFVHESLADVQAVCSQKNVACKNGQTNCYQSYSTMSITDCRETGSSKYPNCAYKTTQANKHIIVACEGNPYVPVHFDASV
smiles,measurement,setting,value
"Nc1ccn([C@@H]2O[C@H](CO)[C@@H](OP(=O)(O)O)[C@H]2O)c(=O)n1 [3′-CMP, cytidine-3′-monophosphate]",Kd,RNase A (H48A),895 ± 50 µM
same,decrease in koff relative to WT,RNase A (H48A); H48A vs WT RNase A,10 fold and ~ 10 fold
same,reduction of binding affinity relative to WT,RNase A (H48A); H48A vs WT RNase A,~ 12 fold
same,kon,"RNase A (H48A); RNase A H48A mutant, kon determined from koff/Kd",1.59 × 10^5 ± 2.30 × 10^4 M^−^1s^−^1
same,koff,RNase A (H48A); pH 6.4,142 ± 19 s⁻¹
same,Kd,WT RNase A,74 ± 2 µM
same,koff,WT RNase A; WT RNase A,1155 ± 120 s⁻¹
same,kon,"WT RNase A; WT RNase A, kon determined from koff/Kd",1.56 × 10^7 ± 1.67 × 10^6 M^−^1s^−^1
same,koff,"WT RNase A; pH 6.4, WT RNase A",~1200 s⁻¹
same,Kd,[1],300 ± 16 µM
same,kon,"[1]; RNase AECP chimera, kon determined from koff/Kd",3.20 × 10^5 ± 3.45 × 10^4 M^−^1s^−^1
same,decrease in koff relative to WT,[1]; RNase AECP vs WT RNase A,10 fold and ~ 10 fold
same,reduction of binding affinity relative to WT,[1]; RNase AECP vs WT RNase A,~ 4 fold
same,koff,[1]; pH 6.4,96 ± 9 s⁻¹
